{"data": "Assay results from different studies", "Dipeptidyl peptidase 8": "Dipeptidyl peptidase 8 (Homo sapiens, UniProt Q6V1X1)", "HDAC8": "Histone deacetylase 8 (HDAC8, Homo sapiens, UniProt Q9BY41)", "Nos1": "Nitric oxide synthase 1 (Nos1, Rattus norvegicus, UniProt P29476)", "USP8": "Ubiquitin carboxyl-terminal hydrolase 8 (USP8, Homo sapiens, UniProt P40818)", "note": "Protocols differ between the studies behind these lines."}
{"SMILES": "N#Cc1ccc(NCCNCC(=O)N2N=CCC2C#N)nc1 (stereo not shown)", "target": "Dipeptidyl peptidase 8", "read-out": "enzyme activity", "action": "inhibitor", "concentration": "1 µM", "inhibition": "0%"}
{"SMILES": "O=C(CCCCCCC(=O)Nc1ccccc1)NO", "target": "Histone deacetylase 1 (HDAC1, Homo sapiens, UniProt Q13547)", "read-out": "enzyme activity", "action": "inhibitor", "concentration": "0.1 µM", "inhibition": "66.3%"}
{"SMILES": "N=C(N)c1ccc2cc(OC(=O)c3ccc(N=C(N)N)cc3)ccc2c1", "target": "Dipeptidyl peptidase 8", "read-out": "enzyme activity", "action": "inhibitor", "concentration": "10 µM", "inhibition": "8%"}
{"SMILES": "CCN(CC)CCCC[C@H](NC(=O)[C@H](CC(C)C)NC(=O)[C@H](C)NC(=O)[C@H](Cc1ccccc1)NC(=O)c1ccc(C(C)(C)C)cc1)C(=O)N[C@@H](CO)C(=O)OC", "target": "Substance-K receptor (TACR2, Homo sapiens, UniProt P21452)", "read-out": "ligand displacement", "method": "radioligand", "concentration": "10 µM", "inhibition": "75%"}
{"SMILES": "C#Cc1n[nH]c2c(-c3cn(C(C)c4ccccn4)c(=O)[nH]c3=O)cc(F)cc12 (stereo not shown)", "target": "Glycogen synthase kinase-3 alpha (GSK3A, Homo sapiens, UniProt P49840)", "read-out": "enzyme activity", "action": "inhibitor", "concentration": "1 µM", "inhibition": "4.6%"}
{"SMILES": "Cn1cc(-c2cccc(N3CCc4c(sc5c4CC(C)(C)C5)C3=O)c2CO)cc(Nc2ccncn2)c1=O", "target": "Protein kinase C alpha type (PRKCA, Homo sapiens, UniProt P17252)", "read-out": "enzyme activity", "action": "inhibitor", "concentration": "1 µM", "inhibition": "5%"}
{"SMILES": "COc1cc(Nc2ncc(F)c(Nc3ccc4c(n3)NC(=O)C(C)(C)O4)n2)cc(OC)c1OC", "target": "Ephrin type-A receptor 6 (EPHA6, Homo sapiens, UniProt Q9UF33)", "read-out": "binding", "method": "competition with immobilised ligand", "concentration": "10 µM", "inhibition": "82%"}
{"SMILES": "COc1c2ccoc2cc2oc(=O)ccc12", "target": "HDAC8", "read-out": "enzyme activity", "action": "inhibitor", "concentration": "10 µM", "inhibition": "34.4%"}
{"SMILES": "c1ccc(C(NCCNC(c2ccccc2)c2ccccc2)c2ccccc2)cc1", "target": "Nos1", "read-out": "enzyme activity", "action": "inhibitor", "concentration": "10 µM", "inhibition": "6%"}
{"SMILES": "O=C(Nc1cccnn1)N1CCN([C@@H]2CCOc3cc(C(F)(F)F)ccc32)CC1", "target": "Somatostatin receptor type 4 (SSTR4, Homo sapiens, UniProt P31391)", "read-out": "ligand displacement", "concentration": "20 µM", "inhibition": "29%"}
{"SMILES": "Cn1cc(-c2cc(F)cc(N3CCn4c(cc5c4CCCC5)C3=O)c2CO)cc(Nc2ccc(N3CCN(C4COC4)CC3)cn2)c1=O", "target": "Testis-specific serine/threonine-protein kinase 2 (TSSK2, Homo sapiens, UniProt Q96PF2)", "read-out": "enzyme activity", "action": "inhibitor", "concentration": "0.1 µM", "inhibition": "17%"}
{"SMILES": "CCOC(=O)c1ccc(OC(=O)CCCCCNC(=N)N)cc1", "target": "USP8", "read-out": "enzyme activity", "action": "inhibitor", "concentration": "10 µM", "inhibition": "0%"}
{"SMILES": "O=c1ccc2ccc3occc3c2o1", "target": "HDAC8", "read-out": "enzyme activity", "action": "inhibitor", "concentration": "10 µM", "inhibition": "33.9%"}
{"SMILES": "CN(C)C(=O)COC(=O)Cc1ccc(OC(=O)c2ccc(NC(=N)N)cc2)cc1", "target": "USP8", "read-out": "enzyme activity", "action": "inhibitor", "concentration": "10 µM", "inhibition": "0%"}
{"SMILES": "C[C@H](C(=O)N[C@H]1COc2ccccc2[C@@H]1S(C)(=O)=O)c1ccc(F)cc1", "target": "Nos1", "read-out": "enzyme activity", "action": "inhibitor", "concentration": "10 µM", "inhibition": "6%"}
{"SMILES": "C#Cc1n[nH]c2c(-c3cn([C@@H](C)c4ccccc4)c(=O)[nH]c3=O)cc(F)cc12", "target": "Tyrosine-protein kinase Yes (YES1, Homo sapiens, UniProt P07947)", "read-out": "enzyme activity", "action": "inhibitor", "concentration": "0.1 µM", "inhibition": "-3.5%"}
